# proKLK7 act – activates the human kallikrein-7 zymogen; P49862; purified proKLK7, EDANS-DABCYL substrate fluorescence; 100% is mature enzyme control, 0% vehicle; activation, % at 7 µM; 370,000 compounds, 0.9% hits;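 active = activation above the mean of all tested compounds plus 3 SD, computed per campaign excluding outliers beyond control limits, cut at about 13% in these data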
# Target sequence (P49862 whole entry, looked up): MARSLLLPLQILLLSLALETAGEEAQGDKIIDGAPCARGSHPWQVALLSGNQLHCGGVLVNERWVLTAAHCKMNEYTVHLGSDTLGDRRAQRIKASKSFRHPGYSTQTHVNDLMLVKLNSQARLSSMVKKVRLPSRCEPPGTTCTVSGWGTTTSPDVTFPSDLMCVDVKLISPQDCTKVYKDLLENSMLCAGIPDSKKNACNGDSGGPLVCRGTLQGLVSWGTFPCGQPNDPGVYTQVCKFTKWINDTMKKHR
# Wee1 degr inh – blocks degradation of human Wee1 kinase. HeLa Luc-Wee1K328M stability, luciferase luminescence; 100% = proteasome inhibitor MG132 effect. reporter increase, % at 5 µM. AID 1321. P30291. 220,000 compounds, 1.2% hits;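 active = activation above the mean of all tested compounds plus 3 SD, set per screening run, cut at about 8.8% in these data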;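 also: cells exposed to compound for 20 h before luminescence read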
# RanGTP-Impb inh – inhibitors of RanGTP-importin-beta interaction, primary screen, biochemical, FRET, CFP-Ran, YFP-importin-beta, homogeneous | cell-free CFP-Ran/YFP-importin-beta FRET ratio | inhibition, % (no concentration beside the values) | 300,000 compounds, 1.1% hits | AID 2216;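 active = more than half of the replicate wells show a fall in the fluorescence ratio signal beyond about 16%, limit read from the data, passing the limit was not always enough; inconclusive = exactly half of the replicate wells pass the set limit; inactive = fewer than half of replicates pass the limit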
# Runt-CBFb FRET – Runt domain-CBFb interaction inhibition. Q01196+Q13951. Cerulean-Runt/Venus-CBFb FRET ratio 530/480, 1 h. inhibition, % at 20 µM. 220,000 compounds, 0.46% hits. AID 1496;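 active = inhibition over about 50% at 20 µM in the single-dose screen, limit read from the data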
#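 Assay system: Cerulean-tagged RUNX1 Runt domain (FRET donor) fusion protein / Amount: 100 nM each of Venus-CBFb and Cerulean-Runt domain / Medium: Tris buffer pH 7.5 with salts and BSA / Also added: Venus-CBFb 100 nM / Schedule: 1 h complex formation plus 1 h compound treatment, room temperature / Signal: FRET fluorescence / Read-out: loss of energy transfer signal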
# AI-2 QS mod – modulators of Vibrio harveyi AI-2 quorum sensing system; activity change, % at 7.5 µM; 300,000 compounds, 0.4% hits; Vibrio harveyi JMH597 AI-2 luminescence/OD600 ratio, 9 h; active compounds read low; strain lacks LuxN and CqsS sensors; 0 = neutral-control median; in the data active = activity change below about -75%, passing the limit was not always enough; inconclusive = no clear call, values can overlap the other calls;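 also: luminescence divided by OD600 gain over 9 h not by final OD600 alone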
# Runt-SMMHC FRET – Runt domain-CBFb-SMMHC interaction inhibition; Cerulean-Runt/Venus-CBFb-SMMHC FRET ratio 530/480, 1 h; inhibition, % at 20 µM; Q01196+Q13951; 220,000 compounds, 0.74% hits; AID 1434;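 active = mean inhibition across duplicate retests at 20 µM reaching about 50%, limit read from the data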;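 also: inhibitors lower the FRET ratio by blocking Runt binding to CBFb-SMMHC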
# Wee1 degr conf – human Wee1 degradation inhibition, confirmation; HeLa Luc-Wee1K328M degradation, luminescence; vehicle 0%, proteasome-blocked wells 100%; shares compounds with Wee1 degr inh; AID 1410; activation, % at 5 µM; 1,100 compounds, 4% hits; in the data active = activation above about 8.9%
# A number is an active result; – = inactive; ? = inconclusive; · = no result given. Compounds with a hit are over-represented: about 2.9% of the library has one in this group of screens.
SMILES,proKLK7 act,Wee1 degr inh,RanGTP-Impb inh,Runt-CBFb FRET,AI-2 QS mod,Runt-SMMHC FRET,Wee1 degr conf
O=C(NC1CCCCC1)c1cc(F)cc2c1OCOC2,–,–,–,–,–,–,·
Cc1nnc(NC(=O)Cn2cnc3c2c(=O)n(C)c(=O)n3C)s1,–,11.7,–,–,–,–,–
CCC(CC)Nc1ccc(C(CC(N)=O)NC(=O)Cc2cccc3ccccc23)cc1[N+](=O)[O-] (configuration not stated),–,·,–,·,–,·,·
O=C(/C=C/c1ccccc1)Nc1ccc(Cl)cn1,–,11.4,·,–,–,–,9.0
CC(C)(C)Sc1ccccc1S(=O)(=O)C(C)(C)C,–,13,–,–,–,–,–
Clc1ccc(Cc2nn3c(Cn4nnc5ccccc54)nnc3s2)cc1,–,–,–,–,–,–,·
O=S(=O)(C/C(=C/CO)S(=O)(=O)c1ccccc1)c1ccccc1,–,13.2,–,–,–,–,8.8
Cc1cccc(C)c1NC(=O)c1c(-c2ccccc2)noc1C,–,11,–,–,–,–,–
Oc1c(CN2CCOCC2)ccc2ccccc12,–,11.1,–,–,–,–,–
NC(=O)N/N=C/c1cn(-c2ccccc2)nc1-c1cccs1,–,16,–,–,–,–,–
COc1ccc(C(=O)COc2ccc(F)cc2)c(O)c1,–,17.8,–,–,–,–,–
FC(F)(F)c1ccccc1CN1CCCc2nc(-c3ccccc3)ccc21,–,·,·,·,·,·,·
O=C1C(=Cc2ccccn2)CCc2ccccc21,–,·,·,·,·,·,·
CCCCCCCCN1C(=O)[C@@H](CC(=O)NCCCN2CCCC2=O)C[C@@]2(C(=O)OC)C1=C[C@H](C(C)(C)C)O[C@@H]2C,–,·,·,·,·,·,·
CC(C)CCN1CCN(Cc2ccc(C#CC(C)(C)O)s2)CC1CCO (configuration not stated),–,11,–,–,–,–,–
COCCNc1c(-c2cc3ccc(C)c(C)c3[nH]c2=O)nc2ccccn12,–,13,–,–,–,–,–
CCOc1cc(C(=O)CCC(=O)OCC(=O)NC(=O)NCC(C)C)ccc1O,–,–,?,–,–,–,·
COc1cccc(N=CC=C2OC(C)(C)C(C)(C)O2)c1,–,–,–,–,–,–,·
COc1ccc2c(C)c(CCC(=O)NC3CC3)c(=O)oc2c1,–,·,–,·,–,·,·
CN1CCN(C(=O)OC2CC3CC2[C@H]2CCCCN2C3=O)CC1 (some centres not stated),–,·,·,·,·,·,·
CCCCN(C(=O)c1ccc2c(c1)OCO2)c1ccccc1,–,14,–,–,–,–,–
COc1ccccc1CNC(=O)C1(NC(=O)Nc2ccc(C)cc2)CCCCC1,–,11,–,–,–,–,–
CCCCn1c(=O)c(CCC(=O)OCC(=O)NCc2ccc(OC)c(OC)c2)nc2ccccc21,–,–,–,–,–,–,·
COCCCn1c(C(=O)NCCC2=CCCCC2)cc2c(=O)n3ccccc3nc21,–,·,–,·,–,·,·
O=C(N/N=C/c1ccco1)c1cc(=O)[nH]c2ccccc12,–,28.3,?,–,–,–,–
SMILES,proKLK7 act,Wee1 degr inh,RanGTP-Impb inh,Runt-CBFb FRET,AI-2 QS mod,Runt-SMMHC FRET,Wee1 degr conf
COc1ccc(N2CCC(CNC(=S)Nc3cccc(C)c3)C2)cc1 (configuration not stated),–,11,–,–,–,–,–
COCCNC(=O)C/C(C)=N/NC(=O)C(=O)NC1CCCCC1,–,–,–,–,–,–,·
COc1ccccc1N1CCN(C(=O)c2ccc(S(=O)(=O)N3CCCCCC3)cc2)CC1,–,10.9,?,–,–,–,–
O=C(NCC1CCCO1)C(c1cccnc1)N(C(=O)Cc1cccs1)c1ccccc1 (configuration not stated),–,17,–,–,–,–,–
S=c1[nH]nc(-c2n[nH]c3c2CCC3)n1N=Cc1c[nH]c2ccccc12,–,·,·,·,·,·,·
O=C(NC1CC1)c1cc(-c2ccco2)nc2ccccc12,·,–,–,–,–,–,·
Cc1ccccc1NC(=O)c1c(-c2ccccc2)noc1C,–,–,–,–,–,–,·
C/C(=N\Nc1nc2ccccc2[nH]1)c1cc2ccccc2o1,–,–,–,–,–,–,·
COc1cc(C)c(N)cc1C(C)C,–,19,–,–,–,–,–
COc1ccccc1/C=C/CN1CCSCC1,–,·,–,·,–,·,·
Cc1c(-c2ccccc2)c(=O)oc2ccc(O)cc12,–,·,?,·,–,·,·
CC(=O)c1c(COC(=O)c2ccc(C)cc2)nc2ccccc2[n+]1[O-],–,16.4,–,–,–,–,–
CC(C)CCOC(=O)C[N+](C)(C)CCOC1CC2CCC1(C)C2(C)C (configuration not stated),–,–,–,–,–,–,·
Cc1ccc(NC(=O)c2cncc(Br)c2)c(O)c1,–,12.2,–,–,–,–,–
Cc1ccc2nc(-c3ccc4c(c3)NC(=O)CO4)cn2c1,–,20,–,–,–,–,–
CCOC(=O)c1ccccc1NC(=S)N1CC(C)CC(C)C1 (configuration not stated),–,15,–,–,–,–,–
COc1cc(OC)cc(C(=O)N2CCN(C3CCC(C)CC3)CC2)c1 (configuration not stated),–,·,·,·,·,·,·
COc1cc(/C=N/Nc2ccc(S(N)(=O)=O)cc2[N+](=O)[O-])cc(OC)c1O,–,11,–,–,–,–,–
COC(=O)Cn1c(=O)c(C)nc2ccccc21,–,12.9,–,–,–,–,–
COc1ccc(C(=O)NCCCN2CCOCC2)cc1,–,·,–,·,–,·,·
CCOc1ccc(S(=O)(=O)NCc2ccco2)c2ccccc12,–,–,–,–,–,–,·
OCCC1CN(CC2CCCCC2)CCN1C1CCCC1 (configuration not stated),–,·,?,·,–,·,·
Cc1ccc2cc3c(N)c(C(=O)Nc4c(C)[nH]c(=O)[nH]c4=O)sc3nc2c1,–,12,–,–,–,–,–
O=P(C(=S)Nc1ccccc1Cl)(c1ccccc1)c1ccccc1,–,·,·,·,·,·,·
O=C(Nc1ccc(F)cc1F)c1csc(-c2cccs2)n1,–,11,–,–,–,–,–

# Assay outcomes: PubChem BioAssay, several laboratories
